What was measured:
[1] = system: Phelipanche ramosa seeds; experiment: Germination stimulation activity assay on P. ramosa seeds; conditions: in vivo
[2] = system: PrKAI2d3; experiment: Thermostability of PrKAI2d3 by nanoDSF; assay type: binding, Phelipanche ramosa; conditions: PrKAI2d3 at 10 μM, ligands at 100 μM
In short: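 Protein at about 10 μM in PBS (100 mM phosphate pH 6.8, 150 mM NaCl) was mixed with ligand or no ligand. Intrinsic fluorescence (350/330 nm ratio) was recorded over a 1°C/min temperature ramp at 55% excitation. Apparent Tm was taken from the first derivative of the ratio curve.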

[3] = system: A. thaliana htl-3/p35S::GFP-PrKAI2d3 seeds; experiment: Arabidopsis germination assay, htl-3 complemented with PrKAI2d3; assay type: in vivo, Arabidopsis thaliana; conditions: Arabidopsis Col-0, htl-3 and the three p35S::GFP-PrKAI2d3 complemented lines; data not shown
In short: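 After-ripened (≥6 weeks), surface-sterilized seeds were suspended in 1 mM HEPES pH 7.5 at 10 mg/mL and dispensed at about 20–25 seeds per well. Stimulant (GR24 isomers) or DMSO control was added. Plates were incubated either 5 days at 25°C in darkness or, for thermo-inhibition, 7 days at 32–34°C under constant light (10 μmol m−2 s−1). Germination was scored as radicle protrusion. Groups were compared by Kruskal–Wallis.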

[4] = system: Phelipanche ramosa seeds; experiment: Inhibition of P. ramosa germination stimulation induced by GR24 or 2-PEITC; assay type: in vivo
In short: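 Seeds from a genetic-group-1 population were surface-sterilized and conditioned in darkness at 21°C. Germination was stimulated with 10 nM (±)-GR24 or 100 nM 2-PEITC in the presence of test compound. Maximum inhibition and IC50 were derived from the response.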

[5] = system: Striga hermonthica seeds; experiment: Germination stimulation activity assay on S. hermonthica seeds; assay type: in vivo
In short: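 Surface-sterilized seeds were conditioned in darkness at 30°C. Compounds were dissolved at 10 mM in DMSO, serially diluted in water/DMSO 9:1, and applied at 10−13 to 10−6 M (final water/DMSO 99:1). Controls were 1% DMSO (negative) and 1 μM (±)-GR24 (positive). Germination was expressed relative to the positive control in each assay, with at least three repeats. EC50 came from a four-parameter logistic fit.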

[6] = system: pea (Pisum sativum) shoot branching; experiment: Pea shoot branching assay; assay type: in vivo; conditions: direct injection in the stem, 100 μM, rms1-10
[7] = system: A. thaliana htl-3/ShHTL7 seeds; experiment: Arabidopsis germination assay, htl-3 expressing ShHTL7; assay type: in vivo
[8] = system: rice (Oryza sativa); conditions: high concentration (50 μM); ref Nakamura et al., 2013; cited from earlier work
[9] = system: PrKAI2d3; experiment: Enzymatic assays with profluorescent probes and p-nitrophenyl acetate; assay type: biochemical, Phelipanche ramosa

With `S=C=NCCc1ccccc1` [2-PEITC, phenethyl isothiocyanate] the “Seeds of P. ramosa fold less sensitive than to (±)-GR24” value [1] was “approximately 10 000 fold”, the “apparent melting temperature (Tm)” value [2] was 45.1 °C and the “sensitivity of germination in words” value [3] was “insensitive”.
For `CC1=CC(=O)CC(C)(C)[C@@]1(O)/C=C/C(C)=C\C(=O)O` [ABA, abscisic acid], the IC50 ([4]; 2-PEITC (100 nM)) was 0.034 µM and the IC50 ([4]; GR24 (10 nM)) was 0.1 µM.
For `CC1=CC(O)OC1=O` [D-OH, 4-Hydroxy-2-methylbut-2-en-4-olide], the EC50 [5] was 1.2 µM, the “effect on branching control in pea, in words” value [6] was “no effect on branching control” and the EC50 [7] was 3.1 µM. For the same molecule, the “bioactivity in rice, in words” value [8] was “bioactive”.
With `CC(=O)Oc1ccc([N+](=O)[O-])cc1` [p-NPA, para-nitrophenyl acetate] the “PrKAI2d3 hydrolase activity with generic substrate, in words” value [9] was “no hydrolytic activity was detected”.

Source: PMC8553955 (Plant Communications, 2021)
